Results taken from ChEMBL document CHEMBL1212886, “New N-(phenoxydecyl)phthalimide derivatives displaying potent inhibition activity towards alpha-glucosidase” (Bioorg Med Chem, 2010).
Calls of active or inactive are those of the source. No cut-off for these calls is given here.

Assays:
[1] = Inhibition of Saccharomyces cerevisiae alpha-glucosidase after 10 mins
How it was run: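 Yeast α-glucosidase, 25 mU/mL final, in 10 mM phosphate buffer pH 7.28, preincubated with test compound (DMSO) 5 min at 37 °C. p-NPG substrate 80 μM final; stopped after 10 min with 0.5 M Na2CO3; 4-nitrophenol read at 400 nm against DMSO control. Eight concentrations; triplicate, at least two runs; IC50 taken graphically from percent activity vs log concentration.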

[2] = target: Alpha-galactosidase (Coffea arabica) (UniProt Q42656); assay: Inhibition of green coffee bean alpha-galactosidase at 25 uM after 10 mins
Sequence of Alpha-galactosidase (Coffea arabica) (Q42656 16-378 limits assumed): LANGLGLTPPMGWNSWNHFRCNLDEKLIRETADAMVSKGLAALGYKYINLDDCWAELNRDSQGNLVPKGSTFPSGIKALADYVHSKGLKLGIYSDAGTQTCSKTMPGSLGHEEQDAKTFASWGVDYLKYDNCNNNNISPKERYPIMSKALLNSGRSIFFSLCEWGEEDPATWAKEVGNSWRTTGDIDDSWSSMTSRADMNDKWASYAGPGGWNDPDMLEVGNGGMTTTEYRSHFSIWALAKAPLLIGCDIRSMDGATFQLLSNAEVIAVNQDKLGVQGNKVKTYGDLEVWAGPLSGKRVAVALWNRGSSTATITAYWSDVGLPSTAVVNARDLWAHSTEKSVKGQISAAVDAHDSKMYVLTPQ
How it was run: (§1)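 Enzyme 12.5 mU per sample in buffer: β-glucosidase, 50 mM sodium citrate pH 5.0; α-mannosidase, 10 mM sodium acetate pH 4.5; α-galactosidase, 50 mM potassium phosphate pH 6.5. Compound in DMSO at 25 µM, preincubated 5 min at 37 °C; substrate added at 80 μM final; stopped after 10 min with 1 M Na2CO3. Absorbance compared with DMSO control; triplicate.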

Canavalia ensiformis = assay: Inhibition of Canavalia ensiformis alpha-mannosidase at 25 uM after 10 mins; how it was run: as §1
Prunus dulcis = assay: Inhibition of almond beta-glucosidase at 25 uM after 10 mins; how it was run: as §1
SH-SY5Y = assay: Cytotoxicity against human SH-SY5Y cells after 2 hrs by MTT assay; assay type: functional, cell-based
How it was run: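 SH-SY5Y neuroblastoma cells exposed to compound at 5 μM and at a second concentration for 2 h. MTT (5 mg/mL in DMEM + 10% FBS) then added, 4 h at 37 °C. Supernatant removed, formazan dissolved in DMSO, absorbance read at 540 nm. Sextuplicate, repeated twice.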

Row | Compound | IC50 [1] [µM] | also measured
1 | O=C1c2ccccc2C(=O)N1CCCCCCCCCCOc1ccc(C(F)(F)F)cc1 | 0.83 | –
2 | O=C1c2ccccc2C(=O)N1CCCCCCCCCCOc1c(Cl)cc(Cl)cc1[N+](=O)[O-] | 0.75 | inhibition [2]: inactive; inhibition (Canavalia ensiformis): inactive; inhibition (Prunus dulcis): inactive; inhibition (SH-SY5Y): inactive
3 | O=C1c2ccccc2C(=O)N1CCCCCCCCCCOc1ccc(Cl)cc1[N+](=O)[O-] | 0.475 | inhibition [2]: inactive; inhibition (Canavalia ensiformis): inactive; inhibition (Prunus dulcis): inactive; inhibition (SH-SY5Y): inactive
4 | O=C1c2ccccc2C(=O)N1CCCCCCCCCCOc1ccc([N+](=O)[O-])cc1[N+](=O)[O-] | 0.97 | –
5 | O=C1c2ccccc2C(=O)N1CCCCCCCCCCOc1ccc([N+](=O)[O-])c(C(F)(F)F)c1 | 0.83 | –
6 | Cc1cc(Cl)c([N+](=O)[O-])c(C)c1OCCCCCCCCCCN1C(=O)c2ccccc2C1=O | 3.6 | –
7 | OC[C@H]1NC[C@H](O)[C@@H](O)[C@@H]1O [DUVOGLUSTAT] | 52 | –
8 | Cc1cc(Cl)cc(C)c1OCCN1C(=O)c2ccccc2C1=O | 13 | –
9 | O=C1c2ccccc2C(=O)N1CCCCCCCCCCOc1cc(Cl)c(Cl)cc1[N+](=O)[O-] | 0.52 | inhibition [2]: inactive; inhibition (Canavalia ensiformis): inactive; inhibition (Prunus dulcis): inactive; inhibition (SH-SY5Y): inactive
10 | Cc1ccc(Cl)cc1OCCCCCCCCCCN1C(=O)c2ccccc2C1=O | 0.91 | –
11 | Cc1cc(Cl)cc(C)c1OCCCCCCCCCCN1C(=O)c2ccccc2C1=O | 1.34 | –
12 | O=C1c2ccccc2C(=O)N1CCCCCCCCCCOc1ccc(Cl)cc1Cl | 1.19 | –
13 | O=C1c2ccccc2C(=O)N1CCCCCCCCCCOc1ccc(C(F)(F)F)cc1[N+](=O)[O-] | 1.31 | –
14 | Cc1cc([N+](=O)[O-])c(Cl)cc1OCCCCCCCCCCN1C(=O)c2ccccc2C1=O | 0.65 | inhibition [2]: inactive; inhibition (Canavalia ensiformis): inactive; inhibition (Prunus dulcis): inactive; inhibition (SH-SY5Y): inactive
15 | Cc1cccc(C)c1OCCCCCCCCCCN1C(=O)c2ccccc2C1=O | 3.25 | –
16 | O=C1c2ccccc2C(=O)N1CCCCCCCCCCOc1ccc([N+](=O)[O-])cc1 | 0.86 | –
17 | Cc1cc([N+](=O)[O-])cc(C)c1OCCCCCCCCCCN1C(=O)c2ccccc2C1=O | 1.32 | –
18 | O=C1c2ccccc2C(=O)N1CCCCCCCCCCOc1ccc(Cl)c(Cl)c1 | 1 | –

Continued, in another order:

Row | IC50 [1] [µM] | Compound | also measured
19 | 94 | O=C1c2ccccc2C(=O)N1CCOc1ccc(Cl)cc1 | –
20 | 33 | O=C1c2ccccc2C(=O)N1CCCCOc1ccccc1 | –
21 | 7.55 | O=C1c2ccccc2C(=O)N1CCCOc1ccc(Cl)c(Cl)c1 | –
22 | 3.04 | O=C1c2ccccc2C(=O)N1CCCCCCCCCOc1ccccc1 | –
23 | 59 | O=C1c2ccccc2C(=O)N1CCCOc1ccc(Cl)cc1 | –
24 | 6.5 | O=C1c2ccccc2C(=O)N1CCCCCCCCOc1ccccc1 | –
25 | 1.07 | O=C1c2ccccc2C(=O)N1CCCCCCCCCCOc1cccc([N+](=O)[O-])c1 | –
26 | 8.9 | Cc1cc(Cl)ccc1OCCCN1C(=O)c2ccccc2C1=O | –
27 | 240 | O=C1c2ccccc2C(=O)N1CCCOc1ccccc1 | –
28 | 2.5 | O=C1c2ccccc2C(=O)N1CCCCCCCCCCOc1ccccc1 | –
29 | 1.78 | O=C1c2ccccc2C(=O)N1CCCCCCCCCCOc1ccccc1[N+](=O)[O-] | –
30 | 20.2 | O=C1c2ccccc2C(=O)N1CCCCCOc1ccccc1 | –
31 | 14.8 | Cc1cc(Cl)ccc1OCCN1C(=O)c2ccccc2C1=O | –
32 | 2.1 | Cc1ccc(OCCCCCCCCCCN2C(=O)c3ccccc3C2=O)cc1 | –
33 | 10.3 | O=C1c2ccccc2C(=O)N1CCCCCCOc1ccccc1 | –
34 | 1.09 | O=C1c2ccccc2C(=O)N1CCCCCCCCCCOc1cccc(Cl)c1 | –
35 | 296 | O=C1c2ccccc2C(=O)N1CCOc1ccccc1 | –
36 | 9.5 | Cc1cc(Cl)cc(C)c1OCCCN1C(=O)c2ccccc2C1=O | –
37 | 1.2 | O=C1c2ccccc2C(=O)N1CCCCCCCCCCOc1ccc(Cl)cc1 | –
38 | 15 | O=C1c2ccccc2C(=O)N1CCCOc1cccc(Cl)c1Cl | –
